Laboratory results from ChEMBL document CHEMBL1152229, “Synthesis of potent water-soluble tissue transglutaminase inhibitors” (Bioorg Med Chem Lett, 2008).

Tests used:
[1] = Inhibition of guinea pig liver transglutaminase 2 using 5-(biotinamido)pentylamine as substrate by enzyme linked sorbent assay; parameters: species or system Cavia porcellus
Method in brief: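 Wells coated with N,N'-dimethylcasein received TG2 (2 ng ml-1), biotinyl-5-pentylamine, CaCl2 (5 mM), DTT (5 mM) and a range of inhibitor concentrations, then were incubated for 1 h at 37 °C. Incorporated biotinyl-5-pentylamine was quantified with Extravidin peroxidase and o-phenylenediamine colour development.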

[2] = Aqueous solubility of the compound; assay type: physicochemical
[3] = organism: Cavia porcellus; experiment: Inhibition of guinea pig liver transglutaminase 2 at 5 uM preincubated for 60 mins in the presence of Ca2+; parameters: scale not given: the % may be the effect or the level left
[4] = system: Rattus norvegicus; experiment: Protective effect against kidney dysfunction in Wistar rat subtotal 5/6 nephrectomy model of kidney scarring assessed as reduction in scarring administered through osmotic pump measured after 84 days of surgery; assay type: functional; parameters: scale not given: the % may be the effect or the level left

IC50 [1]	Structure (SMILES)	also measured
> 200 µM	O=C(N[C@@H](Cc1ccccc1)C(=O)NCC1CC(Br)=NO1)OCc1ccccc1 (stereo partly specified)	solubility ([2]; water, read-out: solubility): < 1 mg/mL
20 µM	CC[S+](CC)CC(=O)CC[C@H](NC(=O)[C@H](Cc1ccccc1)NC(=O)OCc1ccccc1)C(=O)O	–
30 µM	C[S+](C)CC(=O)CC[C@H](NC(=O)[C@H](Cc1ccccc1)NC(=O)OCC1c2ccccc2-c2ccccc21)C(=O)O	–
110 µM	C[S+](C)CC(=O)CC[C@H](NC(=O)[C@H](Cc1ccccc1)NC(=O)Cc1ccccc1)C(=O)O	–
150 µM	C[S+](C)CC(=O)CC[C@H](NC(=O)[C@H](CCCCN)NC(=O)OCc1ccccc1)C(=O)O	–
3 µM	Cc1c(C)[n+](C)c(SCC(=O)CC[C@H](NC(=O)[C@H](Cc2ccccc2)NC(=O)OCc2ccccc2)C(=O)O)n1C	–
20 µM	C[C@H](NC(=O)OCc1ccccc1)C(=O)N[C@@H](CCC(=O)C[S+](C)C)C(=O)O	–
4 µM	CC(=O)CSc1n(C)cc[n+]1C.[Cl-]	solubility ([2]; water, read-out: solubility): 200 mg/mL
8 µM	C[S+](C)CC(=O)CC[C@H](NC(=O)[C@H](Cc1ccccc1)NC(=O)OCCc1ccccc1)C(=O)O	–
18 µM	C[S+](C)CC(=O)CC[C@H](NC(=O)[C@@H]1C[C@@H](O)CN1C(=O)OCc1ccccc1)C(=O)O	–
350 µM	CC[C@H](C)[C@H](NC(=O)OCc1ccccc1)C(=O)N[C@@H](CCC(=O)C[S+](C)C)C(=O)O	–

Continued, compound first:

Structure (SMILES)	IC50 [1]	also measured
C[S+](C)CC(=O)CC[C@H](NC(=O)[C@H](Cc1ccccc1)NC(=O)OC(C)(C)C)C(=O)O	300 µM	–
C[S+](C)CC(=O)CC[C@H](NC(=O)[C@@H]1CCCN1C(=O)OCc1ccccc1)C(=O)O.[Br-]	5 µM	solubility ([2]; water, read-out: solubility): 500 mg/mL; Activity [3]: 77%
C[S+](C)CC(=O)CC[C@H](NC(=O)[C@H](CC(=O)O)NC(=O)OCc1ccccc1)C(=O)O	28 µM	–
C[S+](C)CC(=O)CC[C@H](NC(=O)CNC(=O)OCc1ccccc1)C(=O)O.[Br-]	8 µM	solubility ([2]; water, read-out: solubility): 1000 mg/mL
C[S+](C)CC(=O)CC[C@H](NC(=O)[C@H](Cc1ccccc1)NC(=O)OCc1ccccc1)C(=O)O.[Br-] (stereo in doubt; 4n)	5 µM	solubility ([2]; buffer): 67 mg/mL
C[S+](C)CC(=O)CC[C@H](NC(=O)[C@H](Cc1c[nH]c2ccccc12)NC(=O)OCc1ccccc1)C(=O)O	12 µM	–
C[S+](C)CC(=O)CC[C@H](NC(=O)[C@H](Cc1ccccc1)NC(=O)OCc1ccccc1)C(=O)O.[Br-] (stereo in doubt; 4d)	10 µM	solubility ([2]; buffer): 167 mg/mL; Activity [4]: 90%
